Test results reported in ChEMBL document CHEMBL1140065, “Potent cationic inhibitors of West Nile virus NS2B/NS3 protease with serum stability, cell permeability and antiviral activity” (J Med Chem, 2008).
Activity calls are given as the source filed them. The calls are words filed in the database; no cut-off is given here. Starred links: 1 amine or outer side, 2 acyl side, 3 side chain; linkers in the order of their positions; H or OH if unused. Non-standard residues stand in square brackets, D forms with d. Residues, ends and D or L forms follow the SMILES beside them. *: point of attachment. Hydrocinnamoyl = O=C(CCc1ccccc1)*; hArg = N=C(N)NCCCC[C@H](N)C(=O)O; Cit = NC(=O)NCCC[C@H](N)C(=O)O; Orn = NCCC[C@H](N)C(=O)O; 2Abz = Nc1ccccc1C(=O)O; Cbz = O=C(OCc1ccccc1)*; PhAc = O=C(Cc1ccccc1)*; CO = O=C([*:1])[*:2]; NHBn = c1ccc(CN*)cc1; Bz = O=C(c1ccccc1)*

Legend:
[1] = target: Genome polyprotein (West Nile virus, UniProt P06935); assay: Inhibition of WNV recombinant NS2B-NS3 protease
Sequence of Genome polyprotein (P06935 1371-1501 limits assumed): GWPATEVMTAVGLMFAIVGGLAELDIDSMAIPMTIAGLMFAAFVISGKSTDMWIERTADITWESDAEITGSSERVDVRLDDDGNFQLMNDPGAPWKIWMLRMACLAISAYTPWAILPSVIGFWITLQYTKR
Sequence of Genome polyprotein (P06935 1502-2120 limits assumed): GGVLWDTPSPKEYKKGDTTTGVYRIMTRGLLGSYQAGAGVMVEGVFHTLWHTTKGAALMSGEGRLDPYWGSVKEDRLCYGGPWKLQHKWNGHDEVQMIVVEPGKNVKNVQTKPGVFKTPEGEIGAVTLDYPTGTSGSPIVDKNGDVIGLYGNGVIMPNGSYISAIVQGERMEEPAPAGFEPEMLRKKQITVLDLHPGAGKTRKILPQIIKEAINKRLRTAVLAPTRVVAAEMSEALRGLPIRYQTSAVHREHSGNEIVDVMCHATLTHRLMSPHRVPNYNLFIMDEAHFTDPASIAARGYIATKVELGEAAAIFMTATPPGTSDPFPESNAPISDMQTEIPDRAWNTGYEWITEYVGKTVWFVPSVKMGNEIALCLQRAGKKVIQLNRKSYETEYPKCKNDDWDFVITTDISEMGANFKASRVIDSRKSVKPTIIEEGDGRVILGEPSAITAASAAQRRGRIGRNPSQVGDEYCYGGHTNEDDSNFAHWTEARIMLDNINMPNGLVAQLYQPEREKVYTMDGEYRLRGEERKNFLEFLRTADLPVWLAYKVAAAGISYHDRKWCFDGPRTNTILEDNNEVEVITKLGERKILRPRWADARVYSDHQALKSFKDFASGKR

[2] = target: Genome polyprotein (West Nile virus) (UniProt P06935); assay: Inhibition of WNV recombinant NS2B-NS3 protease at 10 uM
Sequence of Genome polyprotein (West Nile virus) (P06935 whole entry): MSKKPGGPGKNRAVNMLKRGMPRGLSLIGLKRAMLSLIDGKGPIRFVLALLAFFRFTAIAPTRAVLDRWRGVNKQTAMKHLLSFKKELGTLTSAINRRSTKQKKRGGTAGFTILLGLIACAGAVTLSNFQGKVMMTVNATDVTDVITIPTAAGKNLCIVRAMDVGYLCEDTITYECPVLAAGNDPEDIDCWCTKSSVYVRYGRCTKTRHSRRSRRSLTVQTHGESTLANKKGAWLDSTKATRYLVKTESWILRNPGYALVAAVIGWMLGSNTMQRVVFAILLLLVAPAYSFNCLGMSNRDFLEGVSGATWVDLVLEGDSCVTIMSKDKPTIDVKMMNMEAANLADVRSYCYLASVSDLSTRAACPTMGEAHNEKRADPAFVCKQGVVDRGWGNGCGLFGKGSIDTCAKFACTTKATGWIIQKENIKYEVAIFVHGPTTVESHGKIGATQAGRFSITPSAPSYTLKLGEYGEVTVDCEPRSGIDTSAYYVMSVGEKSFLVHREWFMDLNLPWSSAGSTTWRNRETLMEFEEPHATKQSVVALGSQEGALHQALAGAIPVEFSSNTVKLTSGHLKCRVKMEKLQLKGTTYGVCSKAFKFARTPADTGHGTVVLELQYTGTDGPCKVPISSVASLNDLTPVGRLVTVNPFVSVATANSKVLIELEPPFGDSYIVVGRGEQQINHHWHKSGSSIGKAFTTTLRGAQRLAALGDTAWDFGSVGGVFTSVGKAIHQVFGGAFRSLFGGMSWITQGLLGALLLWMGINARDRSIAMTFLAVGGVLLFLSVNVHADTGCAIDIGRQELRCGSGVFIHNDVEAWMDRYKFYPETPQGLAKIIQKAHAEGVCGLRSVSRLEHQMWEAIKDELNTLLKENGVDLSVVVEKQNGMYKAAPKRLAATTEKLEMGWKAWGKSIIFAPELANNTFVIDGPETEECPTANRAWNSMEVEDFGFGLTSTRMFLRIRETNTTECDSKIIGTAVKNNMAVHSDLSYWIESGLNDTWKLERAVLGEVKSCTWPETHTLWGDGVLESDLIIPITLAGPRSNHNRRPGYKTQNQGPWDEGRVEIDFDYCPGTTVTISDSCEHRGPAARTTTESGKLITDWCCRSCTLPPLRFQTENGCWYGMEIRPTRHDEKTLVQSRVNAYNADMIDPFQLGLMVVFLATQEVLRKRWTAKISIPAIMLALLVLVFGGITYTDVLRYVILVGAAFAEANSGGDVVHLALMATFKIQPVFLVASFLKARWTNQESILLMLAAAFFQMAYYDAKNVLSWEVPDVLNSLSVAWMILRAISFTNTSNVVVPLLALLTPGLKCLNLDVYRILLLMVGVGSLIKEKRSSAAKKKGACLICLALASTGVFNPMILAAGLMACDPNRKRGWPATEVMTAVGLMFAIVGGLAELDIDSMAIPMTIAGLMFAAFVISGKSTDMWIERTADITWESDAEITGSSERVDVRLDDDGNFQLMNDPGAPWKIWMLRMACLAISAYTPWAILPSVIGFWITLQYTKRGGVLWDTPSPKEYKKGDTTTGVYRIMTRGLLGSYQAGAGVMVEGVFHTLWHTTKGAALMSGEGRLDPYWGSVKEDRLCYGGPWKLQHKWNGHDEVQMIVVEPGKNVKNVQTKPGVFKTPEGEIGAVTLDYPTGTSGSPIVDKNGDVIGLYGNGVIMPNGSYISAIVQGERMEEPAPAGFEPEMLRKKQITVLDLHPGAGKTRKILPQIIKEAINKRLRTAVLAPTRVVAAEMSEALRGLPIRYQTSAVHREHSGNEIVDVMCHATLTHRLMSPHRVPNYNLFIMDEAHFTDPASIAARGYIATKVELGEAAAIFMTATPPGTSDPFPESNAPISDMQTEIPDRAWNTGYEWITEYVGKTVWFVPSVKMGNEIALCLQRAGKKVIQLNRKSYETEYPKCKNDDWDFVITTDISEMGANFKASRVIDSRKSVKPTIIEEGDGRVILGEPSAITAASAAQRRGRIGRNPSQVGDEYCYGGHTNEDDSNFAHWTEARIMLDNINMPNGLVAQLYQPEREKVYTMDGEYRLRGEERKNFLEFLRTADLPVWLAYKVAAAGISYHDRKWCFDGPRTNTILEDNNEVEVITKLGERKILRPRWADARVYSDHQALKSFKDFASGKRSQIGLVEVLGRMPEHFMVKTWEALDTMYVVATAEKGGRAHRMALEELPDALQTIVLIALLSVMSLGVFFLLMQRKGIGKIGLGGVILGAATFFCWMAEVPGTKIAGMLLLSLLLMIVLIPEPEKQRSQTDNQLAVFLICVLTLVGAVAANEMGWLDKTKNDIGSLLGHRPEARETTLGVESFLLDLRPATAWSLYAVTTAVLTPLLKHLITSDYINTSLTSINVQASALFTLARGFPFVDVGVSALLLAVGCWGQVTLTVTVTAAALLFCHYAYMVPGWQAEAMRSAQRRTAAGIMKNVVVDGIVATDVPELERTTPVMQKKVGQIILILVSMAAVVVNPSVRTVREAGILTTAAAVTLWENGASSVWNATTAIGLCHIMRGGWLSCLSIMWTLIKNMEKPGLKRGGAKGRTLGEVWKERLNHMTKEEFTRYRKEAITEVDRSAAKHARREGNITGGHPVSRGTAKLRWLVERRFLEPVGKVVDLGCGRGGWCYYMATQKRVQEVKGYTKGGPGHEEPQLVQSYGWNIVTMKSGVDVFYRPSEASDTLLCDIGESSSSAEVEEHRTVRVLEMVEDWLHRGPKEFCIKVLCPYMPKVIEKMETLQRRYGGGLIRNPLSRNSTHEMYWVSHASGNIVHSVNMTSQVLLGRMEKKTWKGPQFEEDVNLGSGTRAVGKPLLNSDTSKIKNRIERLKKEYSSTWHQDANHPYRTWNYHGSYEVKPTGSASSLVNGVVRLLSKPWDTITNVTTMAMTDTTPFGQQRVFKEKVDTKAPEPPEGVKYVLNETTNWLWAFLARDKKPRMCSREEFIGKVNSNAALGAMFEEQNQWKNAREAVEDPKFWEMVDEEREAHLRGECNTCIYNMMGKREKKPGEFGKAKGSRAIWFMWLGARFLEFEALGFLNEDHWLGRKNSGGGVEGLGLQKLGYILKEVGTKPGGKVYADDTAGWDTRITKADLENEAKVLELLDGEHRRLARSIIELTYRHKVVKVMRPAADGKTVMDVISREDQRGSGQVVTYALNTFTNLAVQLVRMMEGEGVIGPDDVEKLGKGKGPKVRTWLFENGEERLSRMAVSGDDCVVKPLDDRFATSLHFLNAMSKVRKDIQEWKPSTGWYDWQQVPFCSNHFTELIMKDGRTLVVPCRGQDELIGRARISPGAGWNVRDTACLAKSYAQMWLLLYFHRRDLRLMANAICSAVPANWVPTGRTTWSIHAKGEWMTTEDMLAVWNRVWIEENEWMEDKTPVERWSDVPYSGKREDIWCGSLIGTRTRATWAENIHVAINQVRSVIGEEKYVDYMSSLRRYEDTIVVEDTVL
Outline: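 Single-concentration screen at 10 µM inhibitor, scoring inhibition of recombinant WNV protease processing of the chromogenic tetrapeptide substrate Ac-LKKR-pNA.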

[3] = test system: Vero; assay: Cytotoxicity against african green monkey Vero cells upto 400 uM after 72 hrs by MTT assay; format: cell-based; details: chlorocebus sabaeus
Outline: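 MTT viability in Vero cells seeded at 4 × 10^4 per well and grown to about 90% confluence (~12 h). Fresh medium held compound at 5 nM–400 µM, with control medium ± DMSO. After 72 h, MTT was added for 3.5 h at 37 °C, then HCl/isopropanol for 4 h at RT. Absorbance was read at 550 nm; CC50 estimated; duplicates.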

[4] = test system: West Nile virus; assay: Antiviral activity against WNV Kunjin infected african green monkey Vero cells assessed as reduction in plaque size at 12.5 uM measured at 48 hrs postinfection; format: functional, organism-based
Outline: (§1)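 Vero cells were seeded at 4 × 10^4 per well and grown to about 90% confluence, then washed with PBS and serum-free medium. Cells were coinfected with WNV Kunjin (moi 0.04) plus compound at 100 nM–200 µM for 2 h at 37 °C. Overlay was M199, 3% FBS, 1.2% carboxymethyl cellulose, 48 h. Plaques were immunostained with anti-NS1 antibody and read as infrared area; ten plaques averaged per well, duplicates, IC50 from dose-response.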

[5] = test system: West Nile virus; assay: Antiviral activity against WNV Kunjin infected african green monkey Vero cells assessed as reduction in plaque size measured at 48 hrs postinfection; format: functional, organism-based; outline: as §1
[6] = species: Bos taurus; assay: Inhibition of bovine trypsin at 1 uM
[7] = target: Coagulation factor X (Bos taurus) (UniProt P00743); assay: Inhibition of bovine factor 10a at 1 uM
[8] = target: Plasminogen (Homo sapiens) (UniProt P00747); assay: Inhibition of human plasmin at 1 uM
Sequence of Plasminogen (Homo sapiens) (P00747 97-580 limits assumed): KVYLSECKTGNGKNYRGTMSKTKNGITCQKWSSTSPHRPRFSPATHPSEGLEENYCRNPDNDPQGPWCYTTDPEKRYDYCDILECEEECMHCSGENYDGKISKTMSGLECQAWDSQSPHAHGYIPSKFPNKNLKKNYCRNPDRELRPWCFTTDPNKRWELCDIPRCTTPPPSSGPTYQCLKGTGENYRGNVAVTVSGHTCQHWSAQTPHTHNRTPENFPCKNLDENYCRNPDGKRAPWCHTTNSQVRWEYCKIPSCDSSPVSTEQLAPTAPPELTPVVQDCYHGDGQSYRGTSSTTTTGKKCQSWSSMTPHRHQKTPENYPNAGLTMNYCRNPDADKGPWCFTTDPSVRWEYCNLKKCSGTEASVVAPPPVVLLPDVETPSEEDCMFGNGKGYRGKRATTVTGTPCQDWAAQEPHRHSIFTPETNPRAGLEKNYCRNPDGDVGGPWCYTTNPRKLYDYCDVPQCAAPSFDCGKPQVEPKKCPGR
Sequence of Plasminogen (Homo sapiens) (P00747 581-810 limits assumed): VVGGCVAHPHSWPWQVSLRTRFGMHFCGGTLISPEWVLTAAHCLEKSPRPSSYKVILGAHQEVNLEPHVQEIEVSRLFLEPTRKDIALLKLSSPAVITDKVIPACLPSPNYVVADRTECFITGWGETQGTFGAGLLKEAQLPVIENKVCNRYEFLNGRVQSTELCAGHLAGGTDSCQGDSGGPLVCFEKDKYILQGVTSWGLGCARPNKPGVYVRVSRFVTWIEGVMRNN

[9] = target: Urokinase-type plasminogen activator (Homo sapiens) (UniProt P00749); assay: Inhibition of human urokinase at 1 uM

With `NCCCC[C@H](NC(=O)Cc1ccccc1)C(=O)N[C@@H](CCCCN)C(=O)N[C@H](C=O)Cc1c[nH]c2ccccc12` (PhAc-Lys-Lys-Trp-aldehyde) the IC50 [1] was 25700 nM and the Ki [1] was 4600 nM.

For `NCCCC[C@H](NC(=O)c1ccccc1)C(=O)N[C@@H](CCCCN)C(=O)N[C@H](C=O)CCCN=C(N)N` (Bz-Lys-Lys-Arg-aldehyde), the IC50 [1] was 271 nM and the Ki [1] was 49 nM.

`N=C(N)NCCC[C@@H](C=O)NC(=O)[C@H](CCCCN)NC(=O)[C@H](CCCCN)NC(=O)NCc1ccccc1` ({NHBn-CO}-Lys-Lys-Arg-aldehyde) was tested, and the inhibition [2] was > 80%, the IC50 [1] was 146 nM and the Ki [1] was 26 nM.

`N=C(N)NCCCC[C@H](NC(=O)[C@H](CCCCN)NC(=O)Cc1ccccc1)C(=O)N[C@H](C=O)CCCNC(=N)N` (PhAc-Lys-[hArg]-Arg-aldehyde) gave an IC50 [1] of 297 nM and a Ki [1] of 53 nM.

With `COc1ccc2ccc([C@H](C)C(=O)N[C@@H](CCCCN)C(=O)N[C@@H](CCCCN)C(=O)N[C@H](C=O)CCCNC(=N)N)cc2c1` the inhibition [2] was > 80%, the IC50 [1] was 112 nM and the Ki [1] was 20 nM.

In the case of `N=C(N)NCCC[C@@H](C=O)NC(=O)[C@H](CCCNC(N)=O)NC(=O)[C@H](CCCCN)NC(=O)Cc1ccccc1` (PhAc-Lys-[Cit]-Arg-aldehyde), the IC50 [1] is reported as 11600 nM and the Ki [1] is reported as 2070 nM.

`NCCCC[C@H](NC(=O)OCc1ccccc1)C(=O)N[C@@H](CCCCN)C(=O)N[C@H](C=O)CCCN=C(N)N` (Cbz-Lys-Lys-Arg-aldehyde) gave an IC50 [1] of 222 nM and a Ki [1] of 40 nM.

For `NCCCC[C@H](NC(=O)Cc1ccccc1)C(=O)N[C@@H](CCCCN)C(=O)N[C@H](C=O)CCCN=C(N)N` (PhAc-Lys-Lys-Arg-aldehyde), the IC50 [1] was 51 nM, the Ki [1] was 9 nM and the Activity [3] was “Non-toxic”.

In the case of `COc1cccc(CC(=O)N[C@@H](CCCCN)C(=O)N[C@@H](CCCCN)C(=O)N[C@H](C=O)CCCN=C(N)N)c1`, the IC50 [1] is reported as 60 nM and the Ki [1] is reported as 11 nM.

Work on `N=C(N)NCCCC[C@H](NC(=O)Cc1ccccc1)C(=O)N[C@@H](CCCCN)C(=O)N[C@H](C=O)CCCNC(=N)N` (PhAc-[hArg]-Lys-Arg-aldehyde) yielded an IC50 [1] of 254 nM and a Ki [1] of 44 nM.

Work on `NCCCC[C@H](NC(=O)[C@H](CCCN=C(N)N)NC(=O)Cc1ccccc1)C(=O)N[C@H](C=O)CCCN=C(N)N` (PhAc-Arg-Lys-Arg-aldehyde) yielded an IC50 [1] of 154 nM and a Ki [1] of 28 nM.

With `N=C(N)NCCC[C@@H](C=O)NC(=O)[C@H](CCCCN)NC(=O)[C@H](CCCCN)NC(=O)Cc1ccc(-c2ccccc2)cc1` the inhibition [2] was > 80%, the IC50 [1] was 32 nM and the Ki [1] was 6 nM.

With `NCCCC[C@H](NC(=O)c1ccc2ccccc2c1)C(=O)N[C@@H](CCCCN)C(=O)N[C@H](C=O)CCCN=C(N)N` the IC50 [1] was 231 nM and the Ki [1] was 41 nM.

For `N=C(N)NCCC[C@@H](C=O)NC(=O)[C@H](CCCCN)NC(=O)[C@H](CCCCN)NC(=O)COc1ccccc1`, the IC50 [1] was 107 nM and the Ki [1] was 19 nM.

`N=C(N)NCCC[C@@H](C=O)NC(=O)[C@H](CCCN)NC(=O)[C@H](CCCCN)NC(=O)Cc1ccccc1` (PhAc-Lys-[Orn]-Arg-aldehyde) was tested, and the IC50 [1] was 73 nM and the Ki [1] was 13 nM.

`N=C(N)NCCC[C@@H](C=O)NC(=O)[C@H](CCCCN)NC(=O)[C@H](CCCN)NC(=O)Cc1ccccc1` (PhAc-[Orn]-Lys-Arg-aldehyde) gave an IC50 [1] of 255 nM and a Ki [1] of 46 nM.

`NCCCC[C@H](NC(=O)CCc1ccccc1)C(=O)N[C@@H](CCCCN)C(=O)N[C@H](C=O)CCCN=C(N)N` (Hydrocinnamoyl-Lys-Lys-Arg-aldehyde) gave an IC50 [1] of 454 nM and a Ki [1] of 81 nM.

Work on `N=C(N)NCCC[C@@H](C=O)NC(=O)[C@H](CCCNC(=N)N)NC(=O)[C@H](CCCCN)NC(=O)Cc1ccccc1` (PhAc-Lys-Arg-Arg-aldehyde) yielded an IC50 [1] of 325 nM and a Ki [1] of 58 nM.

`N=C(N)NCCC[C@@H](C=O)NC(=O)[C@H](CCCCN)NC(=O)[C@H](CCCCN)NC(=O)Cc1ccccc1` (PhAc-Lys-Lys-Arg-aldehyde) was tested, and the inhibition [2] was > 80%, the Activity [4] was “Active” and the IC50 [5] was 1600 nM. The inhibition [6] was 25%, the inhibition [7] was 0% and the inhibition [8] was 12%. For the same compound, the inhibition [9] was 0%.

For `N=C(N)NCCC[C@@H](C=O)NC(=O)[C@H](CCCCN)NC(=O)[C@H](CCCCN)NC(=O)c1ccc2ccccc2c1`, the inhibition [2] was > 80%.

`N=C(N)NCCC[C@@H](C=O)NC(=O)[C@H](CCCCN)NC(=O)[C@H](CCCNC(N)=O)NC(=O)Cc1ccccc1` (PhAc-[Cit]-Lys-Arg-aldehyde) was tested, and the IC50 [1] was 619 nM and the Ki [1] was 111 nM.

For `COc1cccc(CC(=O)N[C@@H](CCCCN)C(=O)N[C@@H](CCCCN)C(=O)N[C@H](C=O)CCCNC(=N)N)c1`, the inhibition [2] was > 80%.

Compound `N=C(N)NCCC[C@@H](C=O)NC(=O)[C@H](CCCCN)NC(=O)[C@H](CCCCN)NC(=O)c1ccccc1N` (H-[2Abz]KKR-aldehyde) has an IC50 [1] of 891 nM and a Ki [1] of 160 nM.

For `N=C(N)NCCC[C@@H](C=O)NC(=O)[C@H](CCCCN)NC(=O)[C@H](CCCCN)NC(=O)/C=C/c1ccccc1`, the inhibition [2] was > 80%, the IC50 [1] was 580 nM and the Ki [1] was 104 nM.
